Assay results as given in ChEMBL document CHEMBL4312018, “Novel benzimidazole phosphonates as potential inhibitors of protein prenylation” (Bioorg Med Chem Lett, 2019).
Activity calls are given as the source filed them.

Experiments:
[1] = target: T1, Farnesyl pyrophosphate synthase (Homo sapiens, UniProt P14324); assay: Inhibition of FDPS (unknown origin) using [14C] IPP and GPP as substrate preincubated for 10 mins followed by substrate addition and measured after 30 min by liquid scintillation counting method
T1 sequence (P14324 whole entry): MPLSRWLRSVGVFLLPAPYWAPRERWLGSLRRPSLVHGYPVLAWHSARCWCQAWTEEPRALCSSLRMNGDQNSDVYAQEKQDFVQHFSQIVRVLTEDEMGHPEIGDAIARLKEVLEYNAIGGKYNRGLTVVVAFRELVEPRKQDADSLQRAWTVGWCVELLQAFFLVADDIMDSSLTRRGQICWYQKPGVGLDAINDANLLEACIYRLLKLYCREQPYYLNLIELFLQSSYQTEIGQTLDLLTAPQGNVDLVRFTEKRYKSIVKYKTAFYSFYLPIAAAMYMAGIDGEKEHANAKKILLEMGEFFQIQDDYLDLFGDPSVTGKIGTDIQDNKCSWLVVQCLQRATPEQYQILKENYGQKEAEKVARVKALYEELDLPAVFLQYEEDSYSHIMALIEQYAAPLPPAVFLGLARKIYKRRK

[2] = target: T2, Protein farnesyltransferase (Homo sapiens) (UniProt P49354+P49356); assay: Inhibition of FTase in human RPMI8226 cells assessed as disruption of H-ras farnesylation at 1 to 5 mM incubated for 48 hrs by immunoblot analysis; assay type: cell-based
[3] = target: Protein farnesyltransferase (Rattus norvegicus, UniProt Q02293+Q04631); assay: Inhibition of recombinant rat FTase expressed in Escherichia coli using dansyl-GCVLS as substrate after 1.5 hrs by spectrofluorimetric analysis
[4] = target: T3, Geranylgeranyl transferase type-2 (Rattus norvegicus, UniProt Q08602+Q08603); assay: Inhibition of recombinant rat RabGGTase expressed in Escherichia coli using Rab7 as substrate and [3H]geranylgeranyl pyrophosphate after 20 mins by liquid scintillation analysis
T3 sequence (Q08603 whole entry): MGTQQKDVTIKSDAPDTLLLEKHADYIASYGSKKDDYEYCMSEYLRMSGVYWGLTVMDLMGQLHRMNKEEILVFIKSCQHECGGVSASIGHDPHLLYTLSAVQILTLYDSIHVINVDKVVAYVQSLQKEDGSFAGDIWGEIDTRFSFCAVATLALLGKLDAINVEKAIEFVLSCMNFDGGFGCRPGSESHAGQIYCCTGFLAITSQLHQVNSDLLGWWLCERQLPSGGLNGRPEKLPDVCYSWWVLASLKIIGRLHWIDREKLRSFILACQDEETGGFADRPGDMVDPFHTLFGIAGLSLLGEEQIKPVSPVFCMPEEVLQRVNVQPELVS
T3 sequence (Q08602 whole entry): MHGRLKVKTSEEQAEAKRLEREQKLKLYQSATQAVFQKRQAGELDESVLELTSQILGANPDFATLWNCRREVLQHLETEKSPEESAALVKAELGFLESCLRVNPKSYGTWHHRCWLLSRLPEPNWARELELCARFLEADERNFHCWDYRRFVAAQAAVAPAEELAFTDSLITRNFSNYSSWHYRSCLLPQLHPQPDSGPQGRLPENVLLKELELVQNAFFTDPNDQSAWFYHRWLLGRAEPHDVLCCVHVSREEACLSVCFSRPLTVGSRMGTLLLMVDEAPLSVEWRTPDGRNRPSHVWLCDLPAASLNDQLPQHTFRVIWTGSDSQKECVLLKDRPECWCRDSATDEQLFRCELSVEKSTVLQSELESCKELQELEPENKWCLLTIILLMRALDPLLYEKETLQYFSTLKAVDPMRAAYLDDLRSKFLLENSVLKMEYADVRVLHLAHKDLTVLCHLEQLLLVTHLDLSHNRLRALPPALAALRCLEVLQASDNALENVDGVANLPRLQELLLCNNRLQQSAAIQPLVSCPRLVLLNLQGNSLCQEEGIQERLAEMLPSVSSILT

[5] = target: T4, Geranylgeranyl transferase type I (Homo sapiens) (UniProt P49354+P53609); assay: Inhibition of GGtase-1 in human RPMI8226 cells assessed as disruption of Rap1a geranylgeranylation at 1 to 5 mM incubated for 48 hrs by immunoblot analysis; assay type: cell-based
[6] = target: T5, Geranylgeranyl pyrophosphate synthase (Homo sapiens, UniProt O95749); assay: Inhibition of GGDPS (unknown origin) using [14C] IPP and FPP as substrate preincubated for 10 mins followed by substrate addition and measured after 30 min by liquid scintillation counting method
T5 sequence (O95749 whole entry): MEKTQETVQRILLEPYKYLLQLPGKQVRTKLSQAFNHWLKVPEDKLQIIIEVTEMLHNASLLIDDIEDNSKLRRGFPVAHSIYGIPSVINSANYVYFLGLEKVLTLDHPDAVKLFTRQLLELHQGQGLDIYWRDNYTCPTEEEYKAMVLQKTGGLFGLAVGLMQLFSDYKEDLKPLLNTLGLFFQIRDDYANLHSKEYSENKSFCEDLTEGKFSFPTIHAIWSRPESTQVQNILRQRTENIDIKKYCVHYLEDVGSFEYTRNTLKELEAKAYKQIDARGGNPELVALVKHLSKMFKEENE

[7] = target: T6, Farnesyl pyrophosphate synthase (Homo sapiens) (UniProt P14324)
T6 sequence (whole entry): T1 sequence (P14324 whole entry)

[8] = target: geranylgeranyltransferase type-I (Rattus norvegicus, UniProt P53610+Q04631); assay: Inhibition of recombinant rat GGtase-1 expressed in Escherichia coli using dansyl-GCVLL as substrate after 1.5 hrs by spectrofluorimetric analysis
[9] = target: T6, Farnesyl pyrophosphate synthase (Homo sapiens); remark: listed apart in the source
[10] = target: T7, Geranylgeranyl transferase type-2 (Homo sapiens) (UniProt P53611+Q92696); assay: Inhibition of GGtase-2 in human cells assessed as minimum effective dose causing => 20% decrease in Rab6 level after 48 hrs by immunoblot analysis; assay type: cell-based
Method in brief: (§1)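 The lowest effective concentration in RPMI-8226 cells after 48 h requires both criteria below: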

[11] = target: T7, Geranylgeranyl transferase type-2 (Homo sapiens); assay: Inhibition of GGTase-2 in human RPMI8226 cells assessed as ratio of calnexin to Rab6 level at […] after 48 hrs by immunoblot analysis relative to control; assay type: cell-based
[12] = target: T7, Geranylgeranyl transferase type-2 (Homo sapiens); assay: Inhibition of GGTase-2 in human RPMI8226 cells assessed as ratio of calnexin to Rab6 level at 5 mM after 48 hrs by immunoblot analysis relative to control; assay type: cell-based
Method in brief: (§2)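 After 48 h treatment, RPMI-8226 cells were extracted with Triton X-114 to give a detergent (membrane) fraction, which was immunoblotted for Rab6. Rab6 band density was normalized to calnexin and expressed relative to untreated cells. Blots are representative of three independent studies.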

[13] = target: T7, Geranylgeranyl transferase type-2 (Homo sapiens); assay: Inhibition of GGTase-2 in human RPMI8226 cells assessed as ratio of calnexin to Rab6 level at 1 mM after 48 hrs by immunoblot analysis relative to control; assay type: cell-based; method in brief: as §2
[14] = target: T7, Geranylgeranyl transferase type-2 (Homo sapiens); assay: Inhibition of GGtase-2 in human cells assessed as minimum effective dose required for increase in intracellular lambda chain level after 48 hrs by ELISA; assay type: cell-based; method in brief: as §1
[15] = target: T7, Geranylgeranyl transferase type-2 (Homo sapiens); assay: Inhibition of GGtase-2 in human RPMI8226 cells assessed as increase in intracellular lambda light chain level at 1 to 5 mM incubated for 48 hrs […]; assay type: cell-based
Method in brief: (§3)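 RPMI-8226 cells were incubated 48 h with the compound or medium alone. Intracellular lambda light chain was quantified by ELISA and expressed as percent of untreated control (mean ± SD, n=3). Significance versus control was judged by t-test, p<0.05.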

[16] = target: T7, Geranylgeranyl transferase type-2 (Homo sapiens); assay: Inhibition of GGtase-2 in human cells assessed as decrease in Rab6 level at =< 5 mM after 48 hrs by immunoblot analysis relative to control; assay type: cell-based; method in brief: as §2
[17] = target: T6, Farnesyl pyrophosphate synthase (Homo sapiens); assay: Inhibition of FDPS in human RPMI8226 cells assessed as unmodified Rap1a level at =< 5 mM after 48 hrs by immunoblot analysis; assay type: cell-based
Method in brief: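 RPMI-8226 cells were exposed for 48 h. The lowest effective concentration counts only when two read-outs agree. Unmodified Rap1a must be visible on immunoblot of whole-cell lysate, using an antibody that detects only unmodified protein.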

[18] = target: T7, Geranylgeranyl transferase type-2 (Homo sapiens); assay: Inhibition of GGtase-2 in human cells assessed as increase in intracellular lambda chain at =< 5 mM level after 48 hrs by ELISA; assay type: cell-based; method in brief: as §3
[19] = target: T6, Farnesyl pyrophosphate synthase (Homo sapiens); assay: Inhibition of FDPS in human RPMI8226 cells assessed as increase in intracellular lambda chain level at =< 5 mM after 48 hrs by ELISA; assay type: cell-based
Method in brief: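 RPMI-8226 cells were exposed for 48 h, and intracellular lambda light chain was measured by ELISA as percent of untreated control. The lowest effective concentration also requires unmodified Rap1a to be visible on whole-cell-lysate immunoblot with an unmodified-specific antibody. The ELISA rise must be statistically significant.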

[20] = target: T4, Geranylgeranyl transferase type I (Homo sapiens); assay: Inhibition of GGtase-1 in human RPMI8226 cells assessed as disruption of Rap1a geranylgeranylation at 0.5 uM after 48 hrs by immunoblot analysis; assay type: cell-based
[21] = target: T2, Protein farnesyltransferase (Homo sapiens); assay: Inhibition of FTase in human RPMI8226 cells assessed as disruption of H-ras farnesylation at 0.5 uM after 48 hrs by immunoblot analysis; assay type: cell-based
Homo sapiens = species on record: Homo sapiens; assay: Selectivity ratio of IC50 for GGDPS (unknown origin) to IC50 for FDPS (unknown origin)

SMILES | IC50 [1] [µM] | IC50 [3] [µM] | IC50 [4] [µM] | IC50 [6] [µM] | LED [7] [mM] | IC50 [8] [µM] | LED [9] [mM] | LED [10] [mM] | LED [14] [mM] | also measured
O=C(O)C(Cn1cnc2ccccc21)P(=O)(O)O (stereo unspecified) | > 100 | 125 | 198 | > 100 | 1 | > 1000 | 1 | 1 | 1 | inhibition [2]: inactive; inhibition [5]: inactive; FC [11]: 0.4; fold change (FC) [12]: 0.3; fold change (FC) [13]: 0.6; inhibition [15]: Active
O=C(O)C(Cn1cnc2cc(F)c(F)cc21)P(=O)(O)O (stereo unspecified) | > 100 | 450 | > 1000 | > 100 | – | 145 | – | – | – | inhibition [16]: inactive; inhibition [17]: inactive; inhibition [18]: inactive; inhibition [19]: inactive
CC[C@H](C)C(=O)O[C@H]1C[C@@H](C)C=C2C=C[C@H](C)[C@H](CC[C@@H]3C[C@@H](O)CC(=O)O3)[C@H]21 | – | – | – | – | – | – | – | – | – | inhibition [20]: Active; inhibition [21]: Active
O=P(O)(O)C(Cn1cnc2cc(F)c(F)cc21)P(=O)(O)O | 0.15 | 340 | 738 | 87 | 0.5 | 122 | 0.5 | 0.5 | 0.5 | Ratio IC50 (Homo sapiens): 580
